Test results from article PMC8590456 (Nature chemical biology, 2021).

Assays:
[1] = tested on: wild-type T-ALL cell lines (Jurkat and MOLT4); assay: 3-day growth rate inhibition; assay type: cell-based, Human; details: GR assay, 72 h
Outline: (§1)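 Cells were kept in RPMI 1640 with 10% FBS at 37 °C and 5% CO2, then plated at 6×10^3 cells/well for 24 h. Time 0 was read, then cells were dosed 10 nM–10 μM for 72 h. Viable cells were read by CellTiter-Glo luminescence. GR values, GR50 and GRmax were calculated from time-0 and 72-h data, with growth relative to DMSO. Mean ± s.d., n=3 biologically independent samples, representative of 2 experiments.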

CDK13 = CDK13 (Homo sapiens, UniProt Q14004); assay: Immunoblot of CDK13 protein level in Jurkat cells; assay type: cell-based; details: 6 h, indicated concentrations
Sequence of CDK13 (Q14004 whole entry): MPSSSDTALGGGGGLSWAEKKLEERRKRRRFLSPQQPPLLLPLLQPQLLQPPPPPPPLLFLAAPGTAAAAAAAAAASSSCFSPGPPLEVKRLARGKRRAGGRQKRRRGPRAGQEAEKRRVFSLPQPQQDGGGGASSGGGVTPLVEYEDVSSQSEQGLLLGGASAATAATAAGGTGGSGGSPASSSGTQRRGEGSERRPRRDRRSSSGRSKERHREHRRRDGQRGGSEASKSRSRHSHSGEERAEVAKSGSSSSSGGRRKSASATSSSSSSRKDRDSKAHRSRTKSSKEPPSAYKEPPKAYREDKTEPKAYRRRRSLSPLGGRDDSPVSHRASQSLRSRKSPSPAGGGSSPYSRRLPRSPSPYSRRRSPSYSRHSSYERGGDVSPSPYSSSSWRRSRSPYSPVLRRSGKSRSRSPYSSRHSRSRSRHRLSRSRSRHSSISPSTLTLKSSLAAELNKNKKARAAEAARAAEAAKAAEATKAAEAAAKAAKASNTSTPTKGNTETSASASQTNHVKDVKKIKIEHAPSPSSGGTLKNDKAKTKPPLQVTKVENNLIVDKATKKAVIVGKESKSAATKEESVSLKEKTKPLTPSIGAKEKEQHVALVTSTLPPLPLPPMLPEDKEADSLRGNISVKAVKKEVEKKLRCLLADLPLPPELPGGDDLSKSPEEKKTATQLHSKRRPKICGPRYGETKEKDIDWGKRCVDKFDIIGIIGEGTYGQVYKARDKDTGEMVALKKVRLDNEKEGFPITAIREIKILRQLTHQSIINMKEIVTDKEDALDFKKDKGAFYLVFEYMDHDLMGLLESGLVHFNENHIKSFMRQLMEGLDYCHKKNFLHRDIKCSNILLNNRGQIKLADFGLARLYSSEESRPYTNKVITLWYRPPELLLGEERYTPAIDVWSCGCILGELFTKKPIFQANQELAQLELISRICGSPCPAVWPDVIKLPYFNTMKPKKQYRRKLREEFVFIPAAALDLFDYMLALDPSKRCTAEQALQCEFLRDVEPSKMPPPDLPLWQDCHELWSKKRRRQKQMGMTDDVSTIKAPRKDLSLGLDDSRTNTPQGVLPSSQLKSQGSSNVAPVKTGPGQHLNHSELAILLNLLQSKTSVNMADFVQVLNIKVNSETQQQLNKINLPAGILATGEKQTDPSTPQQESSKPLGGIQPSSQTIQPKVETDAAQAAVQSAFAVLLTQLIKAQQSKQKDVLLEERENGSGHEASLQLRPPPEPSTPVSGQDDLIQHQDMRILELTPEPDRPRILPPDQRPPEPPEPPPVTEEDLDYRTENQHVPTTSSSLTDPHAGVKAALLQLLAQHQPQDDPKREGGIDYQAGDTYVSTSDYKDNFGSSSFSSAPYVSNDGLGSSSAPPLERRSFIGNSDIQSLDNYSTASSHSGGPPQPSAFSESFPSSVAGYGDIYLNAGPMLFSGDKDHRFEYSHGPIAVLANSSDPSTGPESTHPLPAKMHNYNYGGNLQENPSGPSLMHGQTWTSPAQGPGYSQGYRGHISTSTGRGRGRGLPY
Sequence of CDK13 (O75909 whole entry partner): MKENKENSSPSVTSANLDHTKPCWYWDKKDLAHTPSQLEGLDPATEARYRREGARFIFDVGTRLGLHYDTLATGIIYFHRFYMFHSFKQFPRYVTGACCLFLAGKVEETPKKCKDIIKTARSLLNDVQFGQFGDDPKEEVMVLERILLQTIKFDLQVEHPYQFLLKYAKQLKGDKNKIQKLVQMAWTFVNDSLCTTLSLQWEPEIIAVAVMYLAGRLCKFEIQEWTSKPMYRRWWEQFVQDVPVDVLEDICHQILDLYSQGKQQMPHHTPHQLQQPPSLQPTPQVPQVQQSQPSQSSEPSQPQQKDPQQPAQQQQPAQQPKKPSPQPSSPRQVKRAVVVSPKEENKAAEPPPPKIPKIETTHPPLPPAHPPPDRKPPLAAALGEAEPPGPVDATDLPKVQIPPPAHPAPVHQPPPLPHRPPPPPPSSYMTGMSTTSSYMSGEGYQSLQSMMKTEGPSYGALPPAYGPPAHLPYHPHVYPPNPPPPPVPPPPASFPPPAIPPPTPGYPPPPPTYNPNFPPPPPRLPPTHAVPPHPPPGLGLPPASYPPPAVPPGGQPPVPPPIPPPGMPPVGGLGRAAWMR
Outline: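 Jurkat cells were treated 6 h with DMSO or CDK12 degraders at the indicated concentrations in a preliminary screen. Lysis was in NP40 buffer with protease and phosphatase inhibitors plus 1 mM PMSF. Immunoblots for CDK12, CDK13 and β-actin were imaged on an infrared scanner.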

[2] = tested on: CRBN−/− cells (Jurkat and MOLT4); assay: 3-day growth rate inhibition; assay type: cell-based, Human; details: 72 h
Outline: as §1

Cyclin K = assay: Immunoblot of Cyclin K protein level in Jurkat cells; assay type: cell-based, Human; details: 6 h
Jurkat cells = assay: 3' poly; assay type: cell-based, Human; details: 8 h
Outline: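 Poly(A) 3'-end libraries were sequenced. Metagene profiles of normalised reads span gene bodies ±2 kb, with sense and antisense reads shown separately. Differential expression used 3' UTR-associated poly(A)-site counts summed per gene. Intronic versus 3' UTR poly(A) usage was compared by odds ratio for transcripts with TPM > 1.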

CDK9 = CDK9 (Homo sapiens, UniProt P50750+Q96SW2); assay: Immunoblot of CDK9 in parental and resistant cells; assay type: cell-based; details: parental and resistant Jurkat and MOLT4 cells, 250 nM, 8 h
Sequence of CDK9 (P50750 whole entry): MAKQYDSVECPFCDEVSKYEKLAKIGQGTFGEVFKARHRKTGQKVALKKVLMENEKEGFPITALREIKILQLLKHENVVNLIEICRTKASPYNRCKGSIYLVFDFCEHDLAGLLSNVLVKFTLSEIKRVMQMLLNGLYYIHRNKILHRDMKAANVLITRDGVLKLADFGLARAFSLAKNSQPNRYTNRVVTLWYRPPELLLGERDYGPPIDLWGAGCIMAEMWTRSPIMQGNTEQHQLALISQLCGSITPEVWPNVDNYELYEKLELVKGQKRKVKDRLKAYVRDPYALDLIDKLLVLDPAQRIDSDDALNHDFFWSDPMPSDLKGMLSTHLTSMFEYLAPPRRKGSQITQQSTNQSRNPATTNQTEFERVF
Sequence of CDK9 (O60563 whole entry partner): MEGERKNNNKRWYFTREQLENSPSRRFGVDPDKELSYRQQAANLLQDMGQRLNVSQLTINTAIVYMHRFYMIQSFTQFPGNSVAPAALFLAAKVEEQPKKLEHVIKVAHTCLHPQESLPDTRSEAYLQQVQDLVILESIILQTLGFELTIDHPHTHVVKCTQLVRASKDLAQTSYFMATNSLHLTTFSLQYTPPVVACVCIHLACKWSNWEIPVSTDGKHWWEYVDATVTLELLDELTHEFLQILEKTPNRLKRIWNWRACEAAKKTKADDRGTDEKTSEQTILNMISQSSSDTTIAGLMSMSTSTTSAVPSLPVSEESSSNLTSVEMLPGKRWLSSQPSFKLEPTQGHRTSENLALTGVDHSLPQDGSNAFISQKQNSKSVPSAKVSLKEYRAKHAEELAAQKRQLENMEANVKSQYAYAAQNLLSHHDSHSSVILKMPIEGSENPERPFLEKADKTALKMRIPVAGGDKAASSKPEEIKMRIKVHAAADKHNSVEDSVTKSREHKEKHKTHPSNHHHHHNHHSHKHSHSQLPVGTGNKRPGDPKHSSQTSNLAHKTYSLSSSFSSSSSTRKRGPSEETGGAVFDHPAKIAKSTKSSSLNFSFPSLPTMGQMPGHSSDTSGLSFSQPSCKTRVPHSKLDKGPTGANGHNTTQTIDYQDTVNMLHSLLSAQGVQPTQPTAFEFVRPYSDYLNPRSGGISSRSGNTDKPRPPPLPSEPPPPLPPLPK
Sequence of CDK9 (Q96SW2 whole entry): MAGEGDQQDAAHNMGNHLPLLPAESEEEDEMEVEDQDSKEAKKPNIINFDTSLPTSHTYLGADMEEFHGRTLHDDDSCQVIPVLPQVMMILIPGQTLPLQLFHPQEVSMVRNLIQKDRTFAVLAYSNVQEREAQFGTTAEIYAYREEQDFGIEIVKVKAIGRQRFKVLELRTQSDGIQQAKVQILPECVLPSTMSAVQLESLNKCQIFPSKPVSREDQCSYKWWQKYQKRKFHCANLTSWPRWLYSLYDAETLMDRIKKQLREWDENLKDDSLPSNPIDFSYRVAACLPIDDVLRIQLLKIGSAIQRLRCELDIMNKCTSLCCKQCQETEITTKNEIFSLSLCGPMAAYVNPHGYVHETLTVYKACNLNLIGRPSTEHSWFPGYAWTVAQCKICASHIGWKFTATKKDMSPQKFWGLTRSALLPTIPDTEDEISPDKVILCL
Sequence of CDK9 (Q16531 whole entry partner): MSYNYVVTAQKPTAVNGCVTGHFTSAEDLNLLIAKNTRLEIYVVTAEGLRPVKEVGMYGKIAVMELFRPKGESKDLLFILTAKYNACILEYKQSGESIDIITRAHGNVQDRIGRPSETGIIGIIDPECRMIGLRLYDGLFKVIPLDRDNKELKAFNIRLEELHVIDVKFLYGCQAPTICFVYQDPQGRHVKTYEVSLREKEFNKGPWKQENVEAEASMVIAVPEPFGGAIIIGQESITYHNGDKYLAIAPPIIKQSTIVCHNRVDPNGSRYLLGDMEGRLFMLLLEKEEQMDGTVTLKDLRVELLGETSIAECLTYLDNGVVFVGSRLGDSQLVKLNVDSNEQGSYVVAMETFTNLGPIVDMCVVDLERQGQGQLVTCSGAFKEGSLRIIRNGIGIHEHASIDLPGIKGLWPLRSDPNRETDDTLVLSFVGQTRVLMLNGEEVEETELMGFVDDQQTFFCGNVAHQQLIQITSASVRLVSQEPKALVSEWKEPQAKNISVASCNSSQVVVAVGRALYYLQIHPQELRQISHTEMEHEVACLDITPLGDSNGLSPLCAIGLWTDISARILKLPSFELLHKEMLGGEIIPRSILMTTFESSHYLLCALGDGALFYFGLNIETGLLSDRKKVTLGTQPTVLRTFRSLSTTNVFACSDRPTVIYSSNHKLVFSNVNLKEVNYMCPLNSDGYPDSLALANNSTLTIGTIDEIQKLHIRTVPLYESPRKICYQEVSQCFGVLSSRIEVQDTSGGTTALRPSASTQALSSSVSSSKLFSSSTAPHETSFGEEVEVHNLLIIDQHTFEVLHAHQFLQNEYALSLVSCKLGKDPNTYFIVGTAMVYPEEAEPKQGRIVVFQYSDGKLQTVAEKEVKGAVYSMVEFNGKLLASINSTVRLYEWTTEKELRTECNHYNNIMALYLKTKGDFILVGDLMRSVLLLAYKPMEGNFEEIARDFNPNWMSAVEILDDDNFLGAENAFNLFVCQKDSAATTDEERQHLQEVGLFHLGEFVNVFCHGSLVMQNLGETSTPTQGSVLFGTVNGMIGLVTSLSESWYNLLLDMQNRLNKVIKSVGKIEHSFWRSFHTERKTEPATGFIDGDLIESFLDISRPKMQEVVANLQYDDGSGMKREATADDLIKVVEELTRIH
Outline: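 Parental and resistant Jurkat and MOLT4 cells were treated 8 h with DMSO, CDK12 degraders or a CDK9 degrader (250 nM). Lysis was in NP40 buffer with protease and phosphatase inhibitors plus 1 mM PMSF. Immunoblots for CDK12 and CDK9, with GAPDH loading control, were imaged on an infrared scanner. Representative of n=2 independent experiments.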

Jurkat and MOLT4 cells = assay: Cell cycle analysis by FACS; assay type: cell-based, Human; details: 24 h, BSJ-4-116 50 nM, BSJ-4-116NC 100 nM
Outline: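 Jurkat or MOLT4 cells (0.5×10^6) were treated 24 h. They were fixed in ice-cold 70% ethanol at −20 °C, treated with RNase A (0.5 mg/ml), stained with propidium iodide (50 µg/ml) and analysed by flow cytometry. […] is given as mean ± s.d. of n=2 biologically independent samples, representative of 2 experiments.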

CDK12 I733V/Cyclin K = CDK12 I733V/Cyclin K (Homo sapiens, UniProt Q9NYV4, I733V); assay: 32P-labeled ATP mutated CDK12 kinase assay; assay type: biochemical; details: recombinant I733V CDK12 vs wild type
Outline: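 GST-CDK12 (714–1063) I733V (site-directed mutagenesis) and GST-cyclin K (1–267) were co-expressed with yeast CAK in Sf9 cells for 72 h. Purification was by GST affinity, TEV tag cleavage and size exclusion. The 0.2 μM complex was preincubated with varying compound concentrations for 5 min at 30 °C. Substrate and 0.2 mM [γ-32P]-ATP were added for 15 min at 30 °C. The reaction was stopped with 50 mM EDTA, spotted onto nitrocellulose, washed in phosphoric acid and scintillation-counted.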

| sensitivity of resistant cells to CDK9 degrader (CDK9) | effect of I733V on binding affinity in in vitro kinase assay (CDK12 I733V/Cyclin K) | SMILES | fold less potent than BSJ-4-116 [1] [fold] | CDK13 protein level (CDK13) | sensitivity of CRBN−/− cells in GR assay [2] | Cyclin K protein level (Cyclin K) | genes differentially expressed vs DMSO control cells (Jurkat cells; 50 nM) [gene] | cell cycle distribution (Jurkat and MOLT4 cells) | annotated terminal or 3' poly(A) sites (metagene analysis) (Jurkat cells) | downregulated transcripts (Jurkat cells; BSJ-4-116 50 nM, THZ531 250 nM, FDR <= 0.01) |
| --- | --- | --- | --- | --- | --- | --- | --- | --- | --- | --- |
|  |  | CC(C)S(=O)(=O)c1ccccc1Nc1nc(N[C@@H]2CCCN(CCCCCCCNC(=O)COc3cccc4c3C(=O)N(C3CCC(=O)N(C)C3=O)C4=O)C2)ncc1Cl (stereo partly shown) [BSJ-4-116NC] | 10 | no effect | responding similarly | no effect | 1 |  |  |  |
| remained equally sensitive |  | CC(C)(C)c1cnc(CSc2cnc(NC(=O)C3CCN(CC(=O)NCCOCCOCCOCCNc4cccc5c4C(=O)N(C4CCC(=O)NC4=O)C5=O)CC3)s2)o1 (stereo not shown) [THAL-SNS-032] |  |  |  |  |  |  |  |  |
|  | loss of binding affinity | CN(C)C/C=C/C(=O)Nc1ccc(C(=O)N2CCC[C@@H](Nc3ncc(Cl)c(-c4c[nH]c5ccccc45)n3)C2)cc1 [THZ531] |  | no effect | responding similarly | no effect |  | accumulation of G2/M cells | significant loss | 7050 |
